“Also recorded” adds a separate entry of the source.
Key:
[1] = biological target: T1, rat UT-B (Rattus norvegicus, UniProt P97689); test: UT-B inhibition, erythrocyte lysis assay; type: cell-based
T1 sequence (P97689 1-384): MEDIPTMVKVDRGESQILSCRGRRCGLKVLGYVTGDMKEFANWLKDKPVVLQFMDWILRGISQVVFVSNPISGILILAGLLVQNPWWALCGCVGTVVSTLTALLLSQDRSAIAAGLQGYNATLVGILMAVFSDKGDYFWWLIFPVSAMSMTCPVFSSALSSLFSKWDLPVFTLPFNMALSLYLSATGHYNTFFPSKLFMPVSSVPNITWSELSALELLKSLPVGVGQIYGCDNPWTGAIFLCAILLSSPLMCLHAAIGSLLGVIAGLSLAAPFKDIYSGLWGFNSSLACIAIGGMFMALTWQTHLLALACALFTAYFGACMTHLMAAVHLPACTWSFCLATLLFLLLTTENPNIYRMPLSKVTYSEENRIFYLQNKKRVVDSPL
Outline: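 Rat whole blood was diluted to ~1.5% hematocrit in PBS with 1.25 M acetamide and 5 mM glucose, then incubated 15 min with test compound. Suspension was added rapidly to wells and mixed vigorously, and lysis was read as absorbance at 710 nm. Controls were isosmolar buffer (nonlysed) and 0.7 mM phloretin (lysed), with % lysis normalized between them; mean ± SEM, n = 3.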

[2] = biological target: T2, rat UT-A1 (Rattus norvegicus, UniProt Q62668); type: cell-based
T2 sequence (Q62668 1-929): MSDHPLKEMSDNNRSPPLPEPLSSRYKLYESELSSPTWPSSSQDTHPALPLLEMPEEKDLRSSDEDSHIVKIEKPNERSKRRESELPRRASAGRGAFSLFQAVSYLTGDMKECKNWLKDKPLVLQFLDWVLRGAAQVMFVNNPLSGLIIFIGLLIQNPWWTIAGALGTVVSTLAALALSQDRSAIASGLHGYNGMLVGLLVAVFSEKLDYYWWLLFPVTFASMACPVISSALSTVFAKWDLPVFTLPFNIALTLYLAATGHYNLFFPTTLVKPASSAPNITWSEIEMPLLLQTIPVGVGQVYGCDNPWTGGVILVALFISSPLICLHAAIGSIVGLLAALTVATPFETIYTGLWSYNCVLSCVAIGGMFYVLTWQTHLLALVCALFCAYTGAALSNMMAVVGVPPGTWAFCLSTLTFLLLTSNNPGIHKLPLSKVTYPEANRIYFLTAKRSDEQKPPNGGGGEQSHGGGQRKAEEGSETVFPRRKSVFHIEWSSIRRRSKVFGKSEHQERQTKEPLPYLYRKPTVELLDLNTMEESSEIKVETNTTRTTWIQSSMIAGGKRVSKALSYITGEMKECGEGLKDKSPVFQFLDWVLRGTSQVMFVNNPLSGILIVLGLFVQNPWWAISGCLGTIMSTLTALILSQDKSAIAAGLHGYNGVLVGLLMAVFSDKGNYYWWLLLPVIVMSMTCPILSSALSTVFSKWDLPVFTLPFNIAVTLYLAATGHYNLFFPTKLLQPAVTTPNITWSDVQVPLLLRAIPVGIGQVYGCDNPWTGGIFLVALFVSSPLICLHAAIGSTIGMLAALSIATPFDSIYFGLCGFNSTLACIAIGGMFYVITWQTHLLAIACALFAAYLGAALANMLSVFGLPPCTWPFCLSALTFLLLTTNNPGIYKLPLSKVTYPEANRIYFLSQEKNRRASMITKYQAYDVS
Outline: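 MDCK cells co-expressing rat UT-A1, AQP1 and YFP were used, selecting a clone with bright YFP and relatively low AQP1. Urea transport was read by plate-reader fluorescence, referenced to DMSO (0%) and phloretin (100%). Concentration–inhibition data are mean ± SEM, n = 3. For reversibility, cells were preincubated with 0.5 µM compound and PBS-washed before assay. For kinetics, 0.5 µM was added at varied times before assay. Urea gradients were 200, 400 and 800 mM.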

[3] = Rat pharmacokinetics; type: in vivo; settings: 4 mg/kg intravenous
Outline: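 Tail-vein blood was taken at 15, 30, 60, 120 and 180 min, serum separated, and urine collected in metabolic cages for 3 h; samples were stored at −20 °C. LC/MS (ESI positive) quantified compound against standards spiked into control rat urine and plasma.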

[4] = test system: rats; test: Diuretic studies in rats; type: in vivo; settings: rat, 4 mg/kg intravenous, compared with pretreatment
Outline: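 Male Wistar rats (250–300 g), acclimated individually in metabolic cages for 3 days (6 h/day), with food and water ad libitum. Spontaneously voided urine was collected for 3 h. Test compound or vehicle was then given IV via catheter at 4 mg/kg in saline with 20% dimethylacetamide and 1.28 mg/mL NaOH, and urine was collected for a further 3 h. Read-outs were volume and freezing-point osmolality; mean ± SEM, n = 4; paired t-test versus −3 to 0 h.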

SMILES | UT-B inhibition (in words) [1] | UT-A1 inhibition (in words) [2] | further results
COc1ccc(-c2cccc(-c3ccn(Cc4csc(C)n4)n3)c2)nn1 [compound 2] | little UT-B inhibition | – | –
CCCc1nnc2c(Oc3ccc(NS(=O)(=O)c4cc(Cl)ccc4OC)cc3)nc3cc(F)c(F)cc3n12 [8bl] | – | – | serum concentration ([3]; for 3 h): greater than 2 µM; urine concentration ([3]; urine collected for 3 h): 6 to 8 µM; 3 h urine volume [4]: marked diuresis; also recorded: significantly increased; urine osmolality [4]: reduced urinary osmolality
O=C(Nc1ccon1)c1cc(-c2ccccc2)nc2ccccc12 [compound 3] | little UT-B inhibition | – | –
CCCc1nnc2c(Oc3ccc(NS(=O)(=O)c4cc(Cl)ccc4OC)cc3)nc3ccccc3n12 [8ay] | – | – | Reversibility of UT-A1 inhibition ([2]; 0.5 µM for 15 min followed by washing): fully reversed; half-time for UT-A1 inhibition ([2]; after addition of 0.5 µM compound): ~ 2 min; IC50 for UT-A1 at different urea concentration gradients (inhibition mechanism) ([2]; urea 200, 400 and 800 mM): similar
COC(=O)c1sc2nc3c(cc2c1N)CN(Cc1ccccc1)CC3 [compound 4] | – | low potency | –
CC(=O)Nc1ccc(-c2noc(C3CCCN(C(=O)c4ccccc4F)C3)n2)cc1 (stereo not shown) [compound 1] | little UT-B inhibition | – | –

The next lines start with results.

UT-B inhibition (in words) [1] | UT-A1 inhibition (in words) [2] | SMILES | further results
– | inactive | COc1ccc(Cl)cc1S(=O)(=O)Nc1ccc(Oc2nc3cc(Cl)c(Cl)cc3n3cnnc23)cc1 [8bi] | –
– | inactive | COc1ccc(Cl)cc1S(=O)(=O)Nc1ccc(Oc2nc3ccccc3n3c(C)nnc23)cc1 [8an] | –
– | inactive | COc1ccc(Cl)c(S(=O)(=O)Nc2ccc(Oc3nc4ccccc4n4cnnc34)cc2)c1 [8ag] | –
modest activity | – | COc1ccc(Cl)cc1S(=O)(=O)Nc1ccc(Oc2nc3ccccc3n3cnnc23)cc1 [8aa, N-(4-([1,2,4]Triazolo[4,3-a]quinoxalin-4-yloxy)-phenyl)-5-chloro-2-methoxybenzenesulfonamide] | –
– | inactive | COc1ccc(Cl)c(S(=O)(=O)Nc2ccc(Nc3nc4ccccc4n4cnnc34)cc2)c1 [8am] | –
